What was measured:
[1] = system: EJ; assay: Cytotoxicity against EJ cells after 48 hrs; format: functional; conditions: Homo sapiens
How it was run: (§1)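 Exponentially growing cells exposed to compound at various concentrations for 48 h, then cell numbers measured; concentration giving 50% growth inhibition determined; means of three experiments.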

[2] = target: Cyclin-dependent kinase 2 (Homo sapiens, UniProt P24941); assay: Inhibition of CDK2
[3] = system: SW-620; assay: Cytotoxicity against SW620 cells after 48 hrs; format: functional; conditions: Homo sapiens, SW-620, 48 h; how it was run: as §1
[4] = system: HCT-116; assay: Cytotoxicity against HCT116 cells after 48 hrs; format: functional; conditions: Homo sapiens, HCT-116, 48 h; how it was run: as §1
[5] = system: MDA-MB-468; assay: Cytotoxicity against MDA-MB-468 cells after 48 hrs; format: functional; conditions: Homo sapiens, MDA-MB-468, 48 h; how it was run: as §1
[6] = target: Cyclin-dependent kinase 1 (Homo sapiens, UniProt P06493); assay: Inhibition of CDK1
Chain of Cyclin-dependent kinase 1 (P06493 whole entry): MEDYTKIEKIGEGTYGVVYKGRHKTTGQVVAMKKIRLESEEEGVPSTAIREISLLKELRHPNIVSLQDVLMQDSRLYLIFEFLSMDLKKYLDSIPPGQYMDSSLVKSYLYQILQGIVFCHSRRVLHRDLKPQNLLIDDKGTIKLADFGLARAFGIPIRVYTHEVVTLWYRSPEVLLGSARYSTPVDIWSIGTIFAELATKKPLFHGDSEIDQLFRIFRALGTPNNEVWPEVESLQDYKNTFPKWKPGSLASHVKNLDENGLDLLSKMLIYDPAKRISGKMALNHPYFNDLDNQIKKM

Cc1cc(N2CCCS2(=O)=O)c2oc(-c3ccc(O)c(Cl)c3)c(O)c(=O)c2c1 gave a GI50 [1] of 0.065 µM, an IC50 [2] of 0.19 µM and a GI50 [3] of 0.064 µM. The GI50 [4] was 0.037 µM, the GI50 [5] was 0.18 µM and the IC50 [6] was 0.033 µM.

Cc1cc(N2CCCC2)c2oc(-c3ccc(O)c(O)c3)c(O)c(=O)c2c1 gave an IC50 [2] of 3 µM.

Work on Cc1cc(N2C(=O)CNC2=O)c2oc(-c3ccc(O)c(O)c3)c(O)c(=O)c2c1 yielded an IC50 [2] of 4 µM.

Cc1cc(N2CCCS2(=O)=O)c2oc(-c3ccc(O)c(Br)c3)c(O)c(=O)c2c1 showed a GI50 [1] of 0.064 µM, a GI50 [3] of 0.052 µM and a GI50 [4] of 0.017 µM. The GI50 [5] was 0.23 µM and the IC50 [6] was 0.019 µM.

Molecule Cc1cc(N2CCCS2(=O)=O)c2oc(-c3ccc(O)c(C(F)(F)F)c3)c(O)c(=O)c2c1 has a GI50 [1] of 1.3 µM, an IC50 [2] of 1.7 µM and a GI50 [4] of 0.91 µM. The IC50 [6] was 0.063 µM.

Cc1cc(N2C(=O)CN(C)C2=O)c2oc(-c3ccc(O)c(O)c3)c(O)c(=O)c2c1 gave a GI50 [1] of 1.1 µM and an IC50 [2] of 0.056 µM.

Cc1cc(N2CCCC2=O)c2oc(-c3ccc(O)c(O)c3)c(O)c(=O)c2c1 gave an IC50 [2] of 1.6 µM.

O=c1cc(-c2ccc(O)c(O)c2)oc2cc(O)cc(O)c12 [LUTEOLIN] was tested, and the IC50 [2] was 20 µM.

For Cc1cc(N2C(=O)CCCC2=O)c2oc(-c3ccc(O)c(O)c3)c(O)c(=O)c2c1, the IC50 [2] was 4.4 µM.

For Cc1cc(N2CCCCC2)c2oc(-c3ccc(O)c(O)c3)c(O)c(=O)c2c1, the IC50 [2] was 2.6 µM.

Molecule Cc1cc(N2CCCS2(=O)=O)c2oc(-c3ccc(O)cc3)c(O)c(=O)c2c1 has a GI50 [1] of 0.27 µM, a GI50 [3] of 0.57 µM and a GI50 [4] of 0.34 µM. The GI50 [5] was 0.62 µM and the IC50 [6] was 0.45 µM.

Cc1cc(N2CCCS2(=O)=O)c2oc(-c3ccc(O)c(O)c3)c(O)c(=O)c2c1 gave a GI50 [1] of 0.6 µM, a GI50 [3] of 0.9 µM and a GI50 [4] of 0.28 µM. The GI50 [5] was 1 µM and the IC50 [6] was 0.13 µM.

For Cc1cc(N)c2oc(-c3ccc(O)c(O)c3)c(O)c(=O)c2c1, the IC50 [2] was 0.63 µM.

Cc1cc(N2C(=O)CCC2=O)c2oc(-c3ccc(O)c(O)c3)c(O)c(=O)c2c1 was tested, and the GI50 [1] was 1.2 µM and the IC50 [2] was 1.5 µM.

O=c1cc(-c2ccc(O)c(O)c2)oc2ccccc12 was tested, and the IC50 [2] was > 500 µM.

O=c1c(O)c(-c2ccc(O)c(O)c2)oc2cc(O)cc(O)c12 [QUERCETIN] gave an IC50 [2] of 40 µM.

O=c1c(O)c(-c2ccc(O)c(O)c2)oc2ccccc12 gave an IC50 [2] of 4 µM.

O=c1c(O)c(-c2ccc(O)c(O)c2)oc2cc(O)ccc12 [FISETIN] showed an IC50 [2] of 5 µM.

With Cc1cc(N2CCN(C)CC2)c2oc(-c3ccc(O)c(O)c3)c(O)c(=O)c2c1 the IC50 [2] was 0.64 µM.

Cc1cc(N2CCCS2(=O)=O)c2oc(-c3ccc(O)c(C#N)c3)c(O)c(=O)c2c1 showed an IC50 [6] of 0.16 µM.

With O=c1cc(-c2ccc(O)c(O)c2)oc2c(O)c(O)ccc12 the IC50 [2] was > 500 µM.

In the case of CCN(CC)c1cc(C)cc2c(=O)c(O)c(-c3ccc(O)c(O)c3)oc12, the IC50 [2] is reported as 1.6 µM.

Source: ChEMBL document CHEMBL1148833, “3-Hydroxychromones as cyclin-dependent kinase inhibitors: synthesis and biological evaluation” (Bioorg Med Chem Lett, 2007)
